ChEMBL document CHEMBL1144782, “Isoindolo[2,1-a]quinoxaline derivatives, novel potent antitumor agents with dual inhibition of tubulin polymerization and topoisomerase I” (2008)

Columns and labels:
Format in all cases: functional
[1] = tested on: NCI-H226; test: Antitumor activity against human NCI-H226 cells
Outline: (§1)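 Run by the NCI in its in vitro disease-oriented screen of about 60 human tumour cell lines. For each line it reports pGI50 (50% net growth inhibition), pTGI (total growth inhibition) and pLC50 (50% net cell death), each as –log molar concentration. Where an effect was not reached within the tested range, the highest tested concentration was used.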

[2] = Antitumor activity against human NCI-H322 cells; outline: as §1
[3] = tested on: NCI-H460; test: Antitumor activity against human NCI-H460 cells; outline: as §1
[4] = tested on: COLO 205; test: Antitumor activity against human COLO205 cells; outline: as §1
[5] = tested on: HCC 2998; test: Antitumor activity against human HCC2998 cells; outline: as §1
[6] = tested on: HCT-116; test: Antitumor activity against human HCT116 cells; outline: as §1
[7] = tested on: HCT-15; test: Antitumor activity against human HCT15 cells; outline: as §1
[8] = tested on: HT-29; test: Antitumor activity against human HT29 cells; outline: as §1
[9] = tested on: SW-620; test: Antitumor activity against human SW620 cells
Outline: (§2)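 NCI 60-cell-line screen. Parameters were GI50 (50% net growth inhibition), TGI and LC50, each reported as –log molar concentration. Where an effect was not reached within the tested range, the highest tested concentration was used in the calculation.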

[10] = tested on: SF-268; test: Antitumor activity against human SF268 cells; outline: as §1
[11] = tested on: SF-539; test: Antitumor activity against human SF539 cells; outline: as §1
[12] = tested on: SNB-19; test: Antitumor activity against human SNB19 cells; outline: as §1
[13] = tested on: SNB-75; test: Antitumor activity against human SNB75 cells; settings: Homo sapiens, SNB-75; outline: as §1
[14] = tested on: U-251; test: Antitumor activity against human U251 cells; outline: as §2
[15] = tested on: SK-MEL-2; test: Antitumor activity against human SKMEL2 cells; outline: as §1
[16] = tested on: SK-MEL-28; test: Antitumor activity against human SKMEL28 cells; outline: as §1
[17] = tested on: UACC-257; test: Antitumor activity against human UACC257 cells; outline: as §2
[18] = tested on: IGROV-1; test: Antitumor activity against human IGROV1 cells; outline: as §1
[19] = tested on: OVCAR-3; test: Antitumor activity against human OVCAR-3 cells; outline: as §1
[20] = tested on: OVCAR-4; test: Antitumor activity against human OVCAR4 cells; outline: as §1
[21] = tested on: OVCAR-5; test: Antitumor activity against human OVCAR5 cells; outline: as §1
[22] = tested on: OVCAR-8; test: Antitumor activity against human OVCAR8 cells; outline: as §1
[23] = tested on: A498; test: Antitumor activity against human A498 cells; outline: as §1
[24] = tested on: NCI-H460; test: Cell viability against human NCI-H460 cells at 10 uM
[25] = tested on: MCF7; test: Cell viability against human MCF7 cells at 10 uM
[26] = tested on: SF-268; test: Cell viability against human SF268 cells at 10 uM
[27] = tested on: CCRF-CEM; test: Antitumor activity against human CCRF-CEM cells; outline: as §1
[28] = tested on: MOLT-4; test: Antitumor activity against human MOLT4 cells; outline: as §1
[29] = tested on: A549; test: Antitumor activity against human A549 cells; outline: as §1
[30] = tested on: EKVX; test: Antitumor activity against human EKVX cells; outline: as §1
[31] = tested on: HOP-62; test: Antitumor activity against human HOP62 cells; outline: as §1
[32] = tested on: TK-10; test: Antitumor activity against human TK10 cells; outline: as §2
[33] = tested on: PC-3; test: Antitumor activity against human PC3 cells; outline: as §1
[34] = tested on: NCI/ADR-RES; test: Antitumor activity against human NCI/ADR-RES cells; outline: as §1
[35] = Antitumor activity against human […] cells; outline: as §1
[36] = tested on: MDA-MB-435; test: Antitumor activity against human MDA-MB-435 cells; outline: as §1
[37] = tested on: T47D; test: Antitumor activity against human T47D cells; outline: as §2
[38] = tested on: MCF7; test: Growth inhibition of human MCF7 cells after 72 hrs by MTT assay; settings: MCF7, 72 h
Outline: (§3)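 Growth inhibition by MTT after 72 h incubation. Resistant sublines: LoVoDoxo and MCF-7 MDR were kept in 0.1 µg/mL doxorubicin; CEMVbl-100 was selected against vinblastine. GI50 given as mean ± SEM of three independent experiments. Resistance index is resistant-line GI50 over parental GI50.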

[39] = tested on: MCF7; test: Growth inhibition of human multidrug-resistant MCF7 cells after 72 hrs by MTT assay; settings: MCF7, 72 h; outline: as §3
[40] = tested on: CCRF-CEM; test: Growth inhibition of human vinblastine-resistant CEM cells after 72 hrs by MTT assay; outline: as §3
[41] = tested on: CCRF-CEM; test: Resistance index, Ratio of GI50 for human vinblastine-resistant CEM cells to GI50 for human CEM cells
[42] = read-out: Log LC50 (the source's name) (converted)

Question: What does the source list for COc1ccc2c(c1)[nH]c(=O)c1c3ccccc3cn21?
Answer: GI50 [1]: 0.0457 µM; LC50 (50% net cell kill) [1]: > 100 µM; TGI ([1]; read-out: pTGI (converted)): 0.525 µM; GI50 [2]: 0.0832 µM; LC50 (50% net cell death) [2]: 7.76 µM; TGI ([2]; read-out: pTGI (converted)): 2.57 µM; GI50 [3]: 0.0347 µM; CC50 [3, 42]: 5.13 µM; TGI ([3]; read-out: pTGI (converted)): 1.12 µM; GI50 [4]: 0.0407 µM; LC50 [4]: 5.75 µM; TGI ([4]; read-out: pTGI (converted)): 1.15 µM; GI50 [5]: 0.0182 µM; LC50 [5]: 0.501 µM; TGI ([5]; read-out: pTGI (converted)): 0.049 µM; GI50 [6]: 0.0398 µM; LC50 [6]: 4.47 µM; TGI ([6]; read-out: pTGI (converted)): 1.32 µM; GI50 [7]: 0.0263 µM; CC50 [7, 42]: 4.57 µM; TGI ([7]; read-out: pTGI (converted)): 1.15 µM; GI50 [8]: 0.0339 µM; LC50 [8]: > 100 µM; TGI ([8]; read-out: pTGI (converted)): 1.48 µM; GI50 [9]: 0.0263 µM; CC50 [9, 42]: 4.17 µM; TGI ([9]; read-out: pTGI (converted)): 1.41 µM; GI50 [10]: 0.0741 µM; CC50 [10, 42]: 87.1 µM; TGI ([10]; read-out: pTGI (converted)): 2.95 µM; GI50 [11]: 0.0229 µM; LC50 (50% net cell kill) [11]: 2.75 µM; TGI ([11]; read-out: pTGI (converted)): 0.0708 µM; GI50 [12]: 0.0389 µM; CC50 [12, 42]: > 100 µM; TGI ([12]; read-out: pTGI (converted)): 4.07 µM; GI50 [13]: 0.0275 µM; LC50 [13]: > 100 µM; TGI ([13]; read-out: pTGI (converted)): 0.0832 µM; GI50 [14]: 0.0437 µM; CC50 [14, 42]: 5.01 µM; TGI ([14]; read-out: pTGI (converted)): 1.51 µM; GI50 [15]: 0.158 µM; LC50 [15]: 7.76 µM; TGI ([15]; read-out: pTGI (converted)): 2.51 µM; GI50 [16]: 0.0525 µM; CC50 [16, 42]: 6.61 µM; TGI ([16]; read-out: pTGI (converted)): 2.51 µM; GI50 [17]: 5.13 µM; LC50 [17]: 74.1 µM; TGI ([17]; read-out: pTGI (converted)): 30.9 µM; GI50 [18]: 0.0741 µM; CC50 [18, 42]: 8.51 µM; TGI ([18]; read-out: pTGI (converted)): 2.29 µM; GI50 [19]: 0.0224 µM; LC50 (50% net cell death) [19]: 2.88 µM; TGI ([19]; read-out: pTGI (converted)): 0.0646 µM; GI50 [20]: 0.0912 µM; LC50 (50% net cell kill) [20]: > 100 µM; TGI ([20]; read-out: pTGI (converted)): 5.13 µM; GI50 [21]: 0.1 µM; LC50 (50% net cell death) [21]: 77.6 µM; TGI ([21]; read-out: pTGI (converted)): 7.94 µM; GI50 [22]: 0.0575 µM; LC50 (50% net cell death) [22]: > 100 µM; TGI ([22]; read-out: pTGI (converted)): 2.34 µM; GI50 [23]: 0.0224 µM; CC50 [23, 42]: > 100 µM; TGI ([23]; read-out: pTGI (converted)): 1.35 µM; Activity [24]: 0%; Activity [25]: 0%; Activity [26]: 1%; GI50 [27]: 0.0302 µM; LC50 [27]: > 100 µM; TGI ([27]; read-out: pTGI (converted)): 1.45 µM; GI50 [28]: 0.0776 µM; LC50 [28]: 75.9 µM; TGI ([28]; read-out: pTGI (converted)): 2.14 µM; GI50 [29]: 0.0676 µM; CC50 [29, 42]: 6.03 µM; TGI ([29]; read-out: pTGI (converted)): 1.66 µM; GI50 [30]: 0.0912 µM; LC50 (50% net cell kill) [30]: > 100 µM; TGI ([30]; read-out: pTGI (converted)): 29.5 µM; GI50 [31]: 0.0309 µM; LC50 (50% net cell death) [31]: 3.89 µM; TGI ([31]; read-out: pTGI (converted)): 1.23 µM; GI50 [32]: 0.513 µM; CC50 [32, 42]: 6.61 µM; TGI ([32]; read-out: pTGI (converted)): 2.45 µM; GI50 [33]: 0.0372 µM; LC50 (50% net cell death) [33]: > 100 µM; TGI ([33]; read-out: pTGI (converted)): 2.57 µM; GI50 [34]: 0.0214 µM; LC50 [34]: 10 µM; TGI ([34]; read-out: pTGI (converted)): 0.0575 µM; GI50 [35]: 0.0562 µM; LC50 [35]: 3.09 µM; TGI ([35]; read-out: pTGI (converted)): 0.741 µM; GI50 [36]: 0.00407 µM; LC50 (50% net cell death) [36]: > 100 µM; TGI ([36]; read-out: pTGI (converted)): 0.0209 µM; GI50 [37]: 0.0479 µM; LC50 [37]: > 100 µM; TGI ([37]; read-out: pTGI (converted)): 4.57 µM; GI50 [38]: 0.17 µM; GI50 [39]: 0.15 µM; GI50 [40]: 0.02 µM; RatioGI50 [41]: 1
